In brackets after ≈: the same amount, converted by molar mass.
Legend:
[1] = system: Candida albicans; test: In vitro minimum inhibitory concentration against Candida albicans.; type: functional
[2] = system: Nucleic Acid
[3] = system: Nucleic Acid; remark: listed apart in the source
[4] = system: Aspergillus fumigatus; test: Antimicrobial activity against Aspergillus fumigatus (MIC); type: functional
[5] = system: Aspergillus fumigatus; test: In vitro minimum fungicidal concentration required to inhibit Aspergillus fumigatus(MFC); type: functional
In short: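 Mould MFC: 100 µL aliquots from macrodilution tubes (RPMI 1640/MOPS pH 7.0, 0.5 × 10³ to 2.5 × 10³ CFU/mL conidial inoculum, 30 °C, 48-72 h, drug 100 to 0.09 µg/mL) showing complete growth inhibition plated on Sabouraud agar; MFC taken as lowest drug concentration giving three or fewer colonies.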

[6] = system: Mycobacterium tuberculosis; test: In vitro minimum inhibitory concentration required to inhibit Mycobacterium tuberculosis; type: functional
In short: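 M. tuberculosis H37Rv grown in BACTEC 12B medium; fluorometric broth microdilution (Microplate Alamar Blue Assay). […] MIC = lowest concentration reducing relative fluorescence units by ≥90% relative to control culture. Testing done by TAACF.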

[7] = system: Candida albicans; test: In vitro minimum fungicidal concentration against Candida albicans.; type: functional
In short: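 Yeast MFC: after broth macrodilution (RPMI 1640/MOPS pH 7.0, 0.5 × 10³ to 2.5 × 10³ CFU/mL, 35 °C, 48 h or 72 h for C. neoformans, drug 100 to 0.09 µg/mL), 100 µL from tubes with complete inhibition plated on Sabouraud agar; lowest concentration yielding three or fewer colonies recorded.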

[8] = system: Aspergillus fumigatus; test: In vitro antimicrobial activity against Aspergillus fumigatus (MIC); type: functional

| SMILES | MIC [1] [µg/mL] | ΔTm [2] | ΔTm [3] | MIC [4] [µg/mL] | MFC [5] [µg/mL] | MIC [6] [µg/mL] | MFC [7] [µg/mL] | MIC [8] [µg/mL] |
| --- | --- | --- | --- | --- | --- | --- | --- | --- |
| CC(=N)Nc1ccc(-c2ccc(-c3ccc(NC(C)=N)cc3)o2)cc1 | > 100 | 15.9 | 6 | 100 (≈ 301 µM) | > 100 |  |  |  |
| Cc1cc(NC(=N)c2ccccn2)ccc1-c1ccc(-c2ccc(NC(=N)c3ccccn3)cc2C)o1 | 10 (≈ 20.6 µM) | 22.6 | 8.9 | 10 (≈ 20.6 µM) | 100 (≈ 206 µM) | ≤ 1 | 10 (≈ 20.6 µM) |  |
| N=C(Nc1ccc(-c2ccc(-c3ccc(NC(=N)C4CCCCC4)cc3)o2)cc1)C1CCCCC1 | > 100 | 26.7 | 12.8 | 100 (≈ 213 µM) | > 100 | ≤ 6.25 |  |  |
| Cc1cc(NC(=N)N)cc(C)c1-c1ccc(-c2c(C)cc(NC(=N)N)cc2C)o1 |  | 2.7 | 1.4 |  |  |  |  |  |
| Cl.Cl.N=C(N)Nc1ccc(-c2ccc(-c3ccc(NC(=N)N)cc3)o2)cc1 | 12.5 | 21.6 | 10.8 |  | > 100 | 3.13 | 25 | 100 |

From ChEMBL document CHEMBL1134485, “Diguanidino and "reversed" diamidino 2,5-diarylfurans as antimicrobial agents” (2001)
